SMILES strings stand for the structures.

IC50, Activity and inhibition data for seven compounds are collected here from ChEMBL document CHEMBL1165938, “An isoaurone and other constituents from Trichosanthes kirilowii seeds inhibit hypoxia-inducible factor-1 and nuclear factor-kappaB” (J Nat Prod, 2010).

For one series, the system named is Hep 3B2. The experiment in a line: Inhibition of hypoxia-induced VEGF protein secretion in human Hep3B cells after 16 hrs by ELISA. The class given is functional, cell-based. Summed up: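 Hep3B cells were seeded at 2 × 10^5 per well and exposed to a range of concentrations for 16 h under normoxia or hypoxia (1% O2, 5% CO2, 37 °C). VEGF in the culture supernatant was quantified with a DuoSet sandwich ELISA. 17-DMAG served as positive control. IC50s are mean ± SD from three experiments.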
A general note: ELISA stands for enzyme-linked immunosorbent assay.

A short description of series [1]: Inhibition of NF-kappaB activity in human HeLa cells by SEAP reporter assay. The class given is cell-based. An outline of the steps: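 HeLa cells grown in DMEM with 10% FBS and penicillin/streptomycin at 37 °C, 5% CO2. NF-κB activity read by a secreted alkaline phosphatase (SEAP) reporter, with celastrol as positive control. Values are IC50s, mean ± SD from three experiments.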
(Reporter assays use an easily measured gene product as a stand-in for the process of interest.)

Series [2] is described as follows: Cytotoxicity against human Hep3B cells after 24 hrs by MTT assay. The class given is cell-based. The settings on record: hep 3b2, 24 h.
Series [3] addresses Hypoxia-inducible factor 1-alpha (Homo sapiens, UniProt Q16665). The experiment in a line: Inhibition of hypoxia-induced HIF1alpha protein accumulation in human Hep3B cells treated for 30 mins measured after 12 hrs by Western blot analysis. The class given is functional, cell-based, Hep 3B2. The settings on record: for inhibition: Hep 3B2. An outline of the steps:
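Hep3B cells (DMEM, 10% FBS, 37 °C) were pretreated with a range of compound concentrations for 30 min, then kept 12 h under normoxia or hypoxia (1% O2, 94% N2, 5% CO2, 37 °C). HIF-1α was detected by western blot with a mouse monoclonal anti-HIF-1α antibody. Topoisomerase-1 was probed as the loading control.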
(In western blotting, separated proteins are transferred to a membrane and probed.)

The nature of series [4]: Inhibition of hypoxia-induced HIF1alpha protein accumulation in human Hep3B cells treated for 30 mins measured after 12 hrs by Western blot analysis. The settings on record: hep 3b2.

As usually defined, the IC50 is the concentration that inhibits the measured activity by half. Turning to `CC1=CC(=O)CC(C)(C)[C@@]1(O)/C=C/[C@@H](C)O` [BLUMENOL A], the IC50 with Hep 3B2 came to 26200 nM; in series [1] it was 12300 nM; in series [3] it was 15800 nM. For the same compound, the Activity entry in series [2] is reported as “Non-toxic”.

With `COc1cc(O)cc2c1/C(=C\c1ccc(O)cc1)C(=O)O2`, the IC50 worked out at 930 nM in the series with Hep 3B2, 560 nM in series [1] and 690 nM in series [3]. Besides, in series [2], the Activity result is “Non-toxic”. Moreover, the inhibition entry in series [3] was “Dose-dependent effect”.

As for `CC(=O)OC(C)(C)/C=C/C(=O)[C@](C)(O)[C@H]1[C@H](O)C[C@@]2(C)[C@@H]3CC=C4[C@@H](C[C@H](O)C(=O)C4(C)C)[C@]3(C)C(=O)C[C@]12C` [CUCURBITACIN B], the Activity result in series [2] was “Non-toxic”. In series [3], the IC50 is 270 nM.

For `CO[C@H]1/C=C\C=C(/C)C(=O)NC2=CC(=O)C(NCCN(C)C)=C(C[C@@H](C)C[C@H](OC)[C@H](O)[C@@H](C)/C=C(\C)[C@@H]1OC(N)=O)C2=O` [ALVESPIMYCIN], in series [4], the midpoint of inhibition, the IC50, lay at 57 nM.

As for `COc1cc(/C=C/c2ccc(OC)c(O)c2)oc(=O)c1`, the IC50 is 1040 nM in the series with Hep 3B2, 400 nM in series [1] and 810 nM in series [3]. Further, the Activity result in series [2] is “Non-toxic”. Further, in series [3], the inhibition result was “Dose-dependent effect”.

In the case of `CC(=O)OC(C)(C)/C=C/C(=O)[C@](C)(O)[C@H]1[C@H](O)C[C@@]2(C)[C@@H]3CC=C4[C@H](C[C@H](O)C(=O)C4(C)C)[C@]3(C)C(=O)C[C@]12C` [CUCURBITACIN B], the IC50 with Hep 3B2 is 310 nM; in series [1], 61 nM. For the same compound, the inhibition entry in series [3] is “Dose-dependent effect”.

`CC1=C(O)C(=O)C=C2C1=CC=C1[C@@]2(C)CC[C@@]2(C)[C@@H]3C[C@](C)(C(=O)O)CC[C@]3(C)CC[C@]12C` [CELASTROL]: it took 150 nM to reach half-maximal inhibition in series [1] (IC50).
